# Source: ChEMBL document CHEMBL4414612, “Synthesis and Pharmacological Evaluation of 1-Phenyl-3-Thiophenylurea Derivatives as Cannabinoid Type-1 Receptor Allosteric Modulators” (J Med Chem, 2019)
# The source made the active and inactive calls. The rule behind the calls is not given here.
# Columns and labels:
# [1] = Clearance in rat liver microsomes in presence of NADPH incubated up to 45 mins by LC-MS/MS analysis; format: ADME, Microsome; details: microsomes, […]
# In short: (§1)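 Rat liver microsomes (0.5 mg/mL protein) in 100 mM potassium phosphate pH 7.4 at 37 °C with 1 mM NADPH. Samples were taken at 0, 5, 15, 30 and 45 min, quenched with cold acetonitrile containing internal standards, and analysed by LC/MS/MS. Half-life and clearance were calculated; two independent experiments in duplicate.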
# Cannabinoid receptor 1 [2] = biological target: T1, Cannabinoid receptor 1 (Homo sapiens, UniProt P21554); assay: Inverse agonist activity at human CB1 receptor expressed in HEK293 cell membranes assessed as suppression of [35S]GTPgammaS binding up to 10 uM incubated for 60 mins by scintillation counting method; details: hek293, 1 h
# In short: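 Inverse agonism on human CB1-HEK293 membranes: compounds were incubated 60 min with 0.1 nM [35S]GTPγS and 30 µM GDP, with no CP55,940 present. Buffer was Tris/MgCl2/EGTA pH 7.4 with 0.5% BSA, at 30 °C. Binding was read by filtration and scintillation counting and normalized to basal (vehicle = 0%).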
# [3] = Kinetic solubility in phosphate buffer at 400 uM incubated for 2 hrs by LC-MS/MS analysis; format: physicochemical; details: read-out: Kinetic_solubility
# In short: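 A 20 mM DMSO stock was diluted into phosphate buffer to a targeted 400 µM and vortexed 2 h at room temperature. Three independent experiments in duplicate.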
# [4] = Apparent permeability from apical to basolateral side in MDCK-MDR1 cells incubated up to 90 mins by LC-MS/MS analysis; format: ADME, cell-based, Canis lupus familiaris; details: dog
# In short: (§2)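 MDCK-MDR1 cells were grown 3 days on Transwell supports and preincubated 30 min at 37 °C in HBSS with 10 mM HEPES and 0.25% BSA, pH 7.4, with TEER checked. Test article (10 µM) was added to the apical (A-to-B) or basolateral (B-to-A) donor side at 37 °C with light agitation. Receiver samples were taken at 30, 60 and 90 min for LC-MS/MS. Papp = (dQ/dt)/(A·Ci·60).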
# Cannabinoid receptor 2 [5] = biological target: T2, Cannabinoid receptor 2 (Homo sapiens, UniProt P34972); assay: Antagonist activity at human CB2 receptor expressed in CHO cells co-expressing Galpha16 assessed as inhibition of EC80 CP55,940-induced calcium mobilization at 10 uM preincubated for 15 mins followed by […] addition measured at 1 sec interval for 90 secs by calcium-5 dye based FLIPR assay relative to CP55,940; format: functional, cell-based
# In short: (§3)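 CB2 antagonist mode in stable human CB2-CHO-RD-HGA16 cells. Cells were dye-loaded, then pretreated with compound for 15 min at 37 °C. CP55,940 was added at its EC80 at the 10 s point, and calcium fluorescence was recorded every 1 s over 90 s.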
# Cannabinoid receptor 2 [6] = biological target: T2, Cannabinoid receptor 2; assay: Antagonist activity at human CB2 receptor expressed in CHO cells co-expressing Galpha16 assessed as inhibition of EC80 CP55,940-induced calcium mobilization preincubated for 15 mins followed by […] addition measured at 1 sec interval for 90 secs by calcium-5 dye based FLIPR assay; format: functional, cell-based; in short: as §3
# [7] = Half life in rat liver microsomes in presence of NADPH by LC-MS/MS analysis; format: ADME, Microsome; details: microsomes; in short: as §1
# Cannabinoid receptor 2 [8] = biological target: T2, Cannabinoid receptor 2; assay: Agonist activity at human CB2 receptor expressed in CHO cells co-expressing Galpha16 assessed as increase in calcium mobilization at 10 uM measured at 1 sec interval for 90 secs by calcium-5 dye based FLIPR assay relative to CP55,940; format: functional, cell-based
# [9] = Efflux ratio from basolateral to apical side over apical to basolateral side in MDCK-MDR1 cells incubated up to 90 mins by LC-MS/MS analysis; format: ADME, cell-based, Canis lupus familiaris; details: dog
# [10] = Apparent permeability from basolateral to apical side in MDCK-MDR1 cells incubated up to 90 mins by LC-MS/MS analysis; format: ADME, cell-based, Canis lupus familiaris; details: dog; in short: as §2
# Rattus norvegicus [11] = assay: Suppression of drug-induced cocaine-seeking behavior in Sprague-Dawley rat assessed as effect on active responses at 10 mg/kg, ip pretreated 10 mins prior to priming injection of cocaine administered immediately before the start of the reinstatement session; format: functional, organism-based
# Rattus norvegicus [12] = assay: Suppression of drug-induced cocaine-seeking behavior in Sprague-Dawley rat assessed as effect on inactive responses at 10 mg/kg, ip pretreated 10 mins prior to priming injection of cocaine administered immediately before the start of the reinstatement session; format: functional, organism-based
# Cannabinoid receptor 1 [13] = biological target: T1, Cannabinoid receptor 1; assay: Allosteric modulator activity at human CB1 receptor expressed in CHO-RD-HGA16 cells co-expressing Galpha16 assessed as suppression of 100 nM CP55,940-induced calcium mobilization pre-incubated for 15 mins by Calcium 5 dye based FLIPR assay; format: functional, cell-based
# T2 sequence (P34972 whole entry): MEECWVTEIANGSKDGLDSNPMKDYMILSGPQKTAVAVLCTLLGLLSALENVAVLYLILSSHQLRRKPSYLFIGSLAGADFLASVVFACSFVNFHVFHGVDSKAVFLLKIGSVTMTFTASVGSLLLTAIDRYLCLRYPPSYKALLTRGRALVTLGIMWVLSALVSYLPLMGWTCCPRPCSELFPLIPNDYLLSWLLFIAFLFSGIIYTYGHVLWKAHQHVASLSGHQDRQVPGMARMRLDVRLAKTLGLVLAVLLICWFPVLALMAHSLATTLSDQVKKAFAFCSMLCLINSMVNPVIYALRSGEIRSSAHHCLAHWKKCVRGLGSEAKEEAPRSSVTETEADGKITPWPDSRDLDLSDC
# T1 sequence (P21554 whole entry): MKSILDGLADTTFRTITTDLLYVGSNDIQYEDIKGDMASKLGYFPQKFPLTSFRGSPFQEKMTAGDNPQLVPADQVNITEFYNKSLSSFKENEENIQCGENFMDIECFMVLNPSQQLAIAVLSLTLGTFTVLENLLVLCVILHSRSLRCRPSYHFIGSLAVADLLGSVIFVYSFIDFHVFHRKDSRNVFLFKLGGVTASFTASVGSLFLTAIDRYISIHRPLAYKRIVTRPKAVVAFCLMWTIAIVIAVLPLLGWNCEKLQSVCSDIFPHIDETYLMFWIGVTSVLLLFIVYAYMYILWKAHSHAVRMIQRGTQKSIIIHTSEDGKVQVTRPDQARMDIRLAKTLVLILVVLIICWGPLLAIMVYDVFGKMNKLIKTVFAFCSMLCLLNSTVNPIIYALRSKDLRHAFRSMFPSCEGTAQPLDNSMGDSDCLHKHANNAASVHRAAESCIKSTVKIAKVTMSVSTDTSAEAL
smiles,measurement,setting,value
O=C(Nc1ccc(Cl)cc1)Nc1ccc(-c2ccccc2)s1,CLH,[1],22.2 µL/min/mg
same,inhibition (INH),Cannabinoid receptor 1 [2],Not Active
same,"solubility kinetic at 2 h, 400 µM",[3],1.5 µM
same,Papp,[4],1.6 ×10⁻⁶ cm/s
same,inhibition,Cannabinoid receptor 2 [5],< 50%
same,IC50,Cannabinoid receptor 2 [6],> 10000 nM
same,t1/2,[7],1.08 h
same,Emax,Cannabinoid receptor 2 [8],< 10%
same,Ratio,[9],0.7
same,Papp,[10],1.1 ×10⁻⁶ cm/s
same,Activity,Rattus norvegicus [11],inactive
same,Activity,Rattus norvegicus [12],inactive
same,IC50,Cannabinoid receptor 1 [13],6.8 nM
